Bioassay records from PubChem.
Lmaj promast = reduces viability of Leishmania major promastigotes | inhibition, % at 10 µM | resazurin fluorescence viability | actives 9% (n = 200,000) | AID 1063; in the data active means inhibition above about 50%;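 further: promastigotes grown with compound for 44 hours at 28 °C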
Beta cell apopt = beta cell apoptosis inhibition | INS-1E cytokine-induced death, ATP luminescence, 48 h; percent of positive-control rescue, neutral wells zero | protection from apoptosis, % (no concentration beside the values) | actives 0.8% (n = 300,000);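 active means Every replicate reaches about 75%, or at least half do and their mean reaches it too, limit read from the data; inconclusive means At least half of replicates reach the limit but their mean does not; inactive means Under half of replicates reach the limit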;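 further: 0% = cytokine-treated negative control wells and 100% = positive control rescue; higher means more ATP so stronger rescue from cytokine killing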
T cruzi inh = blocks replication of Trypanosoma cruzi; actives 1.4% (n = 300,000); T. cruzi beta-gal in NIH3T3, luminescence, 90 h; inhibition, % (test concentration not listed);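 active means mean inhibition across valid replicates above about 55%, limit read from the data; inconclusive means mean below that limit but half or more replicates reach it; inactive means mean below it, under half of replicates reach it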;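 further: signal also drops with host cell toxicity which is not excluded here; 0% = plate median of DMSO wells and 100% = zero luminescence signal; higher percent means less beta-gal luminescence so fewer parasites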
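assay system = mouse NIH/3T3 fibroblasts infected with β-gal-expressing T. cruzi Tulahuen C4 | input = 5,000 NIH/3T3 host cells per well | buffer or medium = DMEM plus 2% FBS | timing = 3 h host attachment, then at least 90 h co-culture | measured by = GalScreen luminescence, 60 min | evaluation = luminescence reflecting intracellular parasite burden, expressed as percent inhibition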
Mdm2-MdmX inh = disrupts the human Mdm2-MdmX interaction; inhibition, % at 8 µM; SaOS-2 split-luciferase Mdm2/MdmX complementation, luminescence; AID 485346; O15151+Q00987; actives 3% (n = 330,000);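 active means inhibition of at least 50% at 8 µM in the primary screen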
Target sequence (O15151 whole entry, looked up): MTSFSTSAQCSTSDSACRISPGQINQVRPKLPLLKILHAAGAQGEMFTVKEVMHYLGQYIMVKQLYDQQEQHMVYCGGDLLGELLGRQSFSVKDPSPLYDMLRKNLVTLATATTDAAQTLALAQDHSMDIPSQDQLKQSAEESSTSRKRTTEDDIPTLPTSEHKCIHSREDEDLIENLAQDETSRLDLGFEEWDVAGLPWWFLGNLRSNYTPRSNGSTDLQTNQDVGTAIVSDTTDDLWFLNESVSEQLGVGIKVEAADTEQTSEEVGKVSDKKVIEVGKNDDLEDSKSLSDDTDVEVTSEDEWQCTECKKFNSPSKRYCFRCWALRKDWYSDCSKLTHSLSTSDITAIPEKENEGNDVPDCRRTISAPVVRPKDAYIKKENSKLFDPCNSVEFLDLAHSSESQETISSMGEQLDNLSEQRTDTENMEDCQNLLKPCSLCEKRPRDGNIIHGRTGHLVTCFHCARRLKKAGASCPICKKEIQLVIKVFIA
Target sequence (Q00987 whole entry, looked up): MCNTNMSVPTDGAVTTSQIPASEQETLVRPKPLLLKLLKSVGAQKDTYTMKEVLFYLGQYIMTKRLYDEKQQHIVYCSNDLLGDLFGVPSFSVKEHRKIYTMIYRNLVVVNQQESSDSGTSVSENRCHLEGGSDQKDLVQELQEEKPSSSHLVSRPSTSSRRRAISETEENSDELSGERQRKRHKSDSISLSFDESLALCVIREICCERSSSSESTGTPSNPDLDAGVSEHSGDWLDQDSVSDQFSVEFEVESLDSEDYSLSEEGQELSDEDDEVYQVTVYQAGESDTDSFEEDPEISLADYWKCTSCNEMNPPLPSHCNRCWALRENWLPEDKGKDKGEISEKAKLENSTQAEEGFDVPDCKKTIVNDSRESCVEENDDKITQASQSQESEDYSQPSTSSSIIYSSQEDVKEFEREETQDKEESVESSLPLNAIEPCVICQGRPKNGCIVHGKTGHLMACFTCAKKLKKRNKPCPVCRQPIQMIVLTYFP
SKKanGAS inh = inhibitors of SKKanGAS S. pyogenes growth in kanamycin (SK-promoter or general growth effect). BacTiter-Glo, 6 h. inhibition, % at 7.5 µM. actives 1.3% (n = 300,000);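 active means mean replicate score, as percent of positive control median, at least 50; inconclusive means mean below 50 but one replicate at or above 50; inactive means mean and every replicate below 50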;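 further: strain carries kanamycin resistance gene driven by streptokinase promoter and grows in 40 µg/ml kanamycin; loss of luminescence reflects streptokinase promoter inhibition or plain growth inhibition; 0% = median of DMSO wells and 100% = positive control at its reference dose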
CSC inhib = cancer stem cell inhibition. cancer stem cell-like cells viability, luminescence. inhibition, % at 7.5 µM. actives 1.1% (n = 300,000). AID 2717; in the data active means inhibition above about 75%; inconclusive means no clear call, values can overlap the other calls; tested in HMLE shEcad cells
Mdm2-MdmX conf = confirmation of human Mdm2/MdmX interaction inhibitors | inhibition, % at 8 µM | actives 55% (n = 10,000) | shares compounds with Mdm2-MdmX inh | Mdm2-MdmX binding, luminescent assay; in the data active means inhibition above about 40%
Full FLuc ctr = counter-screen for Mdm2/MdmX inhibitors: full-length luciferase. shares compounds with Mdm2-MdmX inh. SaOS-2 full-length luciferase counterscreen, luminescence. inhibition, % at 8 µM. actives 77% (n = 6,200);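 active means mean inhibition at 8 µM reaching about 37%, which flags the compound as non-specific, limit read from the data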;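 further: p53-null SaOS-2 cells with luciferase driven by a doxycycline-inducible promoter; compound on cells about two nights before reading with doxycycline added after day one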
Numbers without * were called inactive. Shown are actives, neighbours in structure and some others; about 9.4% of the full set was active somewhere.

How did Cc1nn(-c2ccccc2)c(C)c1/C=N/NC(=O)c1cc(-c2ccc(Cl)s2)[nH]n1 do in these assays?
Lmaj promast: 45; Beta cell apopt: -1; T cruzi inh: 16; Mdm2-MdmX inh: 56*; SKKanGAS inh: 59*; CSC inhib: 69; Mdm2-MdmX conf: 59*; Full FLuc ctr: 49*

What do the screens show for `COC(=O)[C@@]1(Cc2ccccc2)[C@H]2c3cc(C(=O)N4CCCC4)n(CCSCCO)c3C[C@H]2CN1C(=O)c1ccccc1`?
Lmaj promast: 9; Beta cell apopt: 1; T cruzi inh: -1; Mdm2-MdmX inh: 12; SKKanGAS inh: 9; CSC inhib: -14

How did N#C/C(=C\c1c(Cl)cccc1Cl)c1nc2ccccc2o1 do in these assays?
Lmaj promast: -7; Beta cell apopt: 9; T cruzi inh: 16; Mdm2-MdmX inh: 82*; SKKanGAS inh: 2; CSC inhib: -26; Mdm2-MdmX conf: 36

How did COc1cccc(-c2cc(-c3cccnc3)nc(N)c2C#N)c1 do in these assays?
Beta cell apopt: -1; T cruzi inh: 4; Mdm2-MdmX inh: 59*; SKKanGAS inh: 2; CSC inhib: -4; Mdm2-MdmX conf: 12

What do the screens show for `CCOc1ccc(-c2cc(C(=O)Nc3ccc4c(c3)OCCO4)c3ccccc3n2)cc1`?
Lmaj promast: 5; Beta cell apopt: 30; T cruzi inh: 20; Mdm2-MdmX inh: 50*; SKKanGAS inh: 19; CSC inhib: 51; Mdm2-MdmX conf: 40*; Full FLuc ctr: 97*

What do the screens show for `CCc1ccc(S(=O)(=O)Nc2cc3c(cc2C)n(C)c(=O)n3C)cc1`?
Beta cell apopt: 56; T cruzi inh: -39; Mdm2-MdmX inh: 58*; SKKanGAS inh: -4; CSC inhib: 34; Mdm2-MdmX conf: 55*; Full FLuc ctr: 60*

Results for O=C(CCl)Nc1cc(S(=O)(=O)N2CCCCCC2)ccc1Cl ?
Lmaj promast: 99*; Beta cell apopt: 1; T cruzi inh: 2; Mdm2-MdmX inh: 92*; SKKanGAS inh: 6; CSC inhib: 15; Mdm2-MdmX conf: 36; Full FLuc ctr: 50*

Results for COc1cc(Cl)c(C)cc1NC(=O)CCN1C(=O)NC(C)(C)C1=O ?
Mdm2-MdmX inh: 11

Results for O=C(Nc1ccnc(=O)[nH]1)c1sc2ccccc2c1Cl ?
Beta cell apopt: -2; T cruzi inh: -10; Mdm2-MdmX inh: -24; SKKanGAS inh: -7; CSC inhib: -4

How did CCCCOc1ncnc2c1[nH]c1ccc(OCC)cc12 do in these assays?
Lmaj promast: 12; Beta cell apopt: 9; T cruzi inh: 11; Mdm2-MdmX inh: 11; SKKanGAS inh: -2; CSC inhib: -21

Results for Oc1c(CN2CCCCC2)cc(Br)c2cccnc12 ?
Lmaj promast: 100*; Beta cell apopt: 96*; T cruzi inh: 56*; Mdm2-MdmX inh: 77*; SKKanGAS inh: 58*; CSC inhib: 33; Mdm2-MdmX conf: 75*; Full FLuc ctr: 36*

What do the screens show for `COc1cc(C(=O)OCC(=O)N2CCC(C)CC2)cc2c1OCCO2`?
Beta cell apopt: -8; Mdm2-MdmX inh: 4; CSC inhib: -9

Results for COc1cccc2c(SCC(=O)N/N=C/c3ccc(O)cc3O)cc(C)nc12 ?
Lmaj promast: 20; T cruzi inh: -16; Mdm2-MdmX inh: 54*; SKKanGAS inh: 0; Mdm2-MdmX conf: 46*; Full FLuc ctr: 65*

What do the screens show for `O=C(CCCCCN1C(=O)c2ccccc2C1=O)Nc1ccccc1`?
Lmaj promast: 4; Beta cell apopt: 3; T cruzi inh: 11; Mdm2-MdmX inh: -4; SKKanGAS inh: 1; CSC inhib: -19

Results for O=C(NCCc1ccccc1)C1CC(=O)N(C2CCCC2)C1 (stereo not given) ?
Beta cell apopt: -4; T cruzi inh: -6; Mdm2-MdmX inh: 6; SKKanGAS inh: -1; CSC inhib: 8
